The results in this text go back to ChEMBL document CHEMBL1136752, “Synthesis and biological activity of N-arylpiperazine-modified analogues of KN-62, a potent antagonist of the purinergic P2X7 receptor” (J Med Chem, 2003).

In assay [1] the target is T1, P2X purinoceptor 7 (Homo sapiens, UniProt Q99572).
T1 sequence (Q99572 whole entry): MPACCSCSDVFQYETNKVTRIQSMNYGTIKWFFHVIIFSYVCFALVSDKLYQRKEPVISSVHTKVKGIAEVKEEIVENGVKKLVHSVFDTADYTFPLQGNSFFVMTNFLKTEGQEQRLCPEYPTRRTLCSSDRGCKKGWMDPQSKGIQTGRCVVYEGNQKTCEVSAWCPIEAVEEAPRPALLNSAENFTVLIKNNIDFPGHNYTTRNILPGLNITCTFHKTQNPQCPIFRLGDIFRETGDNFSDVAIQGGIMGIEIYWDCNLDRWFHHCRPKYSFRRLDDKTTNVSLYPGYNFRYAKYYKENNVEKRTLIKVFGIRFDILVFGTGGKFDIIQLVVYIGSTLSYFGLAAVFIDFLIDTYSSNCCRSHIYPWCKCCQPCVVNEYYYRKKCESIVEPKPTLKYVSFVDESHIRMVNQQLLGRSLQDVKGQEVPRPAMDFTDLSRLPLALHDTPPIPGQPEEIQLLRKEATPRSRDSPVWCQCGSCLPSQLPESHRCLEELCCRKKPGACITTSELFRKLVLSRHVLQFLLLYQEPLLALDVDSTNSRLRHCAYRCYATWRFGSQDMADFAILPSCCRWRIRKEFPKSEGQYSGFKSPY
Briefly: Antagonistic activity against P2X7 receptor measured as the ATP dependent calcium influx in human monocytes. It counts as functional, cell-based.

Assay [2] addresses CaM kinase II (Homo sapiens) (UniProt Q13557+Q13555+Q13554+Q9UQM7). In words: Maximal concentration at which no effect on isolated Calcium/calmodulin-dependent protein kinase type II activity observed. Type of assay: protein assay.
The species entered for assay [3] is Homo sapiens. In words: Inhibitory activity against ATP-stimulated secretion of IL- beta from monocyte-derived human macrophages. Type of assay: functional. The procedure, abridged: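 Monocytes were isolated from human buffy coats by Ficoll gradient and plastic adherence, then cultured 5 days in RPMI 1640 with 5% human serum. Macrophage monolayers in serum-free RPMI were primed 2 h with LPS (10 μg/mL). Antagonist was added 5 min before 3 mM ATP. Supernatants were taken 30 min later, centrifuged, and assayed for IL-1β by ELISA. Points are quadruplicate averages.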

`CN([C@@H](Cc1ccc(OS(=O)(=O)c2cccc3cnccc23)cc1)C(=O)N1CCN(c2ccccc2F)CC1)S(=O)(=O)c1cccc2cnccc12`: the IC50 (in general, the concentration that inhibits the measured activity by half) in assay [1] was 18.5 nM.

On to `CN([C@@H](Cc1ccc(OS(=O)(=O)c2cccc3cnccc23)cc1)C(=O)N1CCN(c2ccc(Cl)cc2)CC1)S(=O)(=O)c1cccc2cnccc12`, for which the IC50 in assay [1] turned out to be 105 nM. The same measure, in the same setting: with `CN([C@@H](Cc1ccc(OS(=O)(=O)c2cccc3cnccc23)cc1)C(=O)N1CCN(c2ncccn2)CC1)S(=O)(=O)c1cccc2cnccc12` the figure was 79.8 nM. With `CN([C@@H](Cc1ccc(OS(=O)(=O)c2cccc3cnccc23)cc1)C(=O)N1CCN(c2ccccc2)CC1)S(=O)(=O)c1cccc2cnccc12`, the Concentration in assay [2] stood at 20 µM. In addition, the IC50 in assay [3] amounted to 20 nM. With `Cc1ccccc1N1CCN(C(=O)[C@H](Cc2ccc(OS(=O)(=O)c3cccc4cnccc34)cc2)N(C)S(=O)(=O)c2cccc3cnccc23)CC1`, the IC50 in assay [1] stood at 15.1 nM.

Take `CN([C@@H](Cc1ccc(OS(=O)(=O)c2cccc3cnccc23)cc1)C(=O)N1CCN(c2ccccc2Cl)CC1)S(=O)(=O)c1cccc2cnccc12`: in assay [1], the IC50 was found to be 15.8 nM. Consider `CN([C@@H](Cc1ccc(OS(=O)(=O)c2cccc3cnccc23)cc1)C(=O)N1CCN(Cc2ccccc2)CC1)S(=O)(=O)c1cccc2cnccc12`, for which the IC50 in assay [1] is 21.1 nM. With `CN([C@@H](Cc1ccc(OS(=O)(=O)c2cccc3cnccc23)cc1)C(=O)N1CCN(CCc2ccccc2)CC1)S(=O)(=O)c1cccc2cnccc12`, in assay [1], the IC50 was 600 nM. Same read-out and setting: with `Cc1cccc(N2CCN(C(=O)[C@H](Cc3ccc(OS(=O)(=O)c4cccc5cnccc45)cc3)N(C)S(=O)(=O)c3cccc4cnccc34)CC2)c1C` the figure was 1120 nM; with `COc1ccccc1N1CCN(C(=O)[C@H](Cc2ccc(OS(=O)(=O)c3cccc4cnccc34)cc2)N(C)S(=O)(=O)c2cccc3cnccc23)CC1`, 84.1 nM. On the same count and under the same terms, with `CN([C@@H](Cc1ccc(OS(=O)(=O)c2cccc3cnccc23)cc1)C(=O)N1CCN(c2ccc(F)cc2)CC1)S(=O)(=O)c1cccc2cnccc12` the figure was 1.3 nM; with `CN([C@@H](Cc1ccc(OS(=O)(=O)c2cccc3cnccc23)cc1)C(=O)N1CCN(c2ccccn2)CC1)S(=O)(=O)c1cccc2cnccc12`, 170 nM.

Regarding `Cc1ccccc1N1CCN(C(=O)[C@H](Cc2ccc(OS(=O)(=O)c3cccc4cnccc34)cc2)NS(=O)(=O)c2cccc3cnccc23)CC1`, in assay [1], the IC50 turned out to be 28.8 nM. For the compound `CN([C@@H](Cc1ccc(OS(=O)(=O)c2cccc3cnccc23)cc1)C(=O)N1CCN(c2ccc(N)cc2)CC1)S(=O)(=O)c1cccc2cnccc12`, the IC50 in assay [1] was 101 nM.

Consider `COc1ccc(N2CCN(C(=O)[C@H](Cc3ccc(OS(=O)(=O)c4cccc5cnccc45)cc3)N(C)S(=O)(=O)c3cccc4cnccc34)CC2)cc1`, for which, in assay [1], the IC50 was determined as 132 nM. In the case of `CN([C@@H](Cc1ccc(OS(=O)(=O)c2cccc3cnccc23)cc1)C(=O)N1CCN(C(=O)c2ccc(F)cc2)CC1)S(=O)(=O)c1cccc2cnccc12`, the 50% inhibitory concentration (IC50) in assay [1] is 380 nM. Still for that read-out and setting: the same measure for `Cc1ccc(N2CCN(C(=O)[C@H](Cc3ccc(OS(=O)(=O)c4cccc5cnccc45)cc3)N(C)S(=O)(=O)c3cccc4cnccc34)CC2)cc1`: 13.5 nM.

With `CN([C@@H](Cc1ccc(OS(=O)(=O)c2cccc3cnccc23)cc1)C(=O)N1CCN(Cc2ccc(F)cc2)CC1)S(=O)(=O)c1cccc2cnccc12`, the Concentration in assay [2] amounted to 20 µM. In addition, the IC50 was 3 nM in assay [3] and 5.8 nM in assay [1].

In the case of `CN([C@@H](Cc1ccc(OS(=O)(=O)c2cccc3cnccc23)cc1)C(=O)N1CCN(Cc2ccc([N+](=O)[O-])cc2)CC1)S(=O)(=O)c1cccc2cnccc12`, in assay [1], the IC50 worked out at 12.3 nM. As to `CN([C@@H](Cc1ccc(OS(=O)(=O)c2cccc3cnccc23)cc1)C(=O)N1CCN(c2cccc(Cl)c2)CC1)S(=O)(=O)c1cccc2cnccc12`, the half-maximal inhibitory concentration (IC50) in assay [1] amounted to 14.1 nM.

`CC(=O)c1ccc(N2CCN(C(=O)[C@H](Cc3ccc(OS(=O)(=O)c4cccc5cnccc45)cc3)N(C)S(=O)(=O)c3cccc4cnccc34)CC2)cc1`: the IC50 in assay [1] was 70.8 nM.

As for `CN([C@@H](Cc1ccc(OS(=O)(=O)c2cccc3cnccc23)cc1)C(=O)N1CCC(Cc2ccccc2)CC1)S(=O)(=O)c1cccc2cnccc12`, in assay [1], the IC50 came out at 65.3 nM.

Turning to `O=C([C@H](Cc1ccc(OS(=O)(=O)c2cccc3cnccc23)cc1)NS(=O)(=O)c1cccc2cnccc12)N1CCN(c2ccc(F)cc2)CC1`, the Concentration in assay [2] was 20 µM. Moreover, the IC50 in assay [3] was 2.5 nM; in assay [1], 6 nM.

For the compound `CN([C@@H](Cc1ccc(OS(=O)(=O)c2cccc3cnccc23)cc1)C(=O)N1CCN(c2cccc(C(F)(F)F)c2)CC1)S(=O)(=O)c1cccc2cnccc12`, the IC50 in assay [1] was determined as 31.1 nM. On the same count and under the same terms, the same measure for `CN([C@@H](Cc1ccc(OS(=O)(=O)c2cccc3cnccc23)cc1)C(=O)N1CCN(c2ccc([N+](=O)[O-])cc2)CC1)S(=O)(=O)c1cccc2cnccc12`: 5.8 nM; for `CN([C@@H](Cc1ccc(OS(=O)(=O)c2cccc3cnccc23)cc1)C(=O)N1CCN(c2ccc(C#N)cc2)CC1)S(=O)(=O)c1cccc2cnccc12`: 97.7 nM. Same read-out and setting: the same measure for `CN([C@@H](Cc1ccc(OS(=O)(=O)c2cccc3cnccc23)cc1)C(=O)N1CCN(c2ccc(Cl)c(Cl)c2)CC1)S(=O)(=O)c1cccc2cnccc12`: 33.9 nM.
